Reference: ChEMBL document CHEMBL1123681, “Molecular modification of anticholinergics as probes for muscarinic receptors. 2. Amino esters of alpha-methyltropic acid” (J Med Chem, 1987)

Legend:
[1] = species on record: Rattus norvegicus; experiment: Relative potency with respect to (+/-)-3-Hydroxy-2-methyl-2-phenyl-propionic acid 2-diethylamino-ethyl ester in isolated rat ileum preparation; type: functional
[2] = test system: ileum (Cavia porcellus); experiment: Antispasmodic activity was calculated as molar concentration of antagonist that inhibited 50% of a standard contraction response from isolated guinea pig ileum preparation; conditions: read-out: ID50 (the source's name)
[3] = species on record: Cavia porcellus; experiment: Ability to inhibit 50% standard contraction response of the guinea pig ileal tissue was measured with increasing concentrations of Acetylcholine (ACh) in the tissue bath; type: functional
[4] = species on record: Rattus norvegicus; experiment: Antispasmodic activity was calculated as molar concentration of antagonist that inhibited 50% of a standard contraction response from isolated rat ileum preparation; type: functional; conditions: read-out: ID50 (the source's name)
[5] = species on record: Rattus norvegicus; experiment: (§1) Antispasmodic activity was measured as uM); type: functional
[6] = species on record: Rattus norvegicus; experiment: as §1; type: functional; remark: listed apart in the source
[7] = species on record: Rattus norvegicus; experiment: as §1; type: functional; remark: listed apart in the source
[8] = species on record: Rattus norvegicus; experiment: Antispasmodic activity calculated as ability of compound to block ACh-induced contractions of the ileum and expressed as pA2; type: functional, organism-based; conditions: for Kb: Rattus norvegicus, Ileum, read-out: pA2 (converted)
Method in brief: (§2)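 Ileum from overnight-fasted rats killed by cervical dislocation, suspended in aerated Tyrode solution and recorded via force-displacement transducer. Contractions measured across increasing ACh concentrations, then ACh responses with antagonist present. pA2 derived by the Ariens–van Rossum method as the mean from linear regression of two or more experiments at four or more dose levels. ID50 is the molar antagonist concentration inhibiting 50% of a standard contraction.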

[9] = species on record: Cavia porcellus; experiment: Ability to inhibit 50% standard contraction response of the guinea pig ileal tissue was measured with increasing concentrations of Acetylcholine (ACh) in the tissue bath
[10] = species on record: Rattus norvegicus; experiment: Antispasmodic activity was measured as percent reduction in rat ileum contraction against 300 ug/mL barium chloride 3 ug/mL (6.4X 10E-6 uM); type: functional
Method in brief: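 Rat ileum strips in a tissue bath were contracted with a standard BaCl2 dose (300 μg/mL), chosen from a preliminary dose-response, then washed back to baseline. Test compound was added and equilibrated for 10 min. Without washout, the same BaCl2 dose was given again. Percent inhibition was taken from the contraction before versus after compound.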

[11] = species on record: Cavia porcellus; experiment: Antispasmodic activity was determined from isolated guinea pig ileum preparation
[12] = species on record: Rattus norvegicus; experiment: Antispasmodic activity was calculated according to Ariens and van Rossum from isolated rat ileum preparations; type: functional; conditions: read-out: pA2 (converted); method in brief: as §2
[13] = species on record: Rattus norvegicus; experiment: Antispasmodic activity was measured as percent reduction in rat ileum contraction against 300 ug/mL barium chloride 0.5 ug/mL (1.5 X 10E-6 uM); type: functional
Method in brief: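 Ileum strips from overnight-fasted rats killed by cervical dislocation, held in a tissue bath with force-displacement transducer recording. BaCl2 at 300 µg/mL, a standard dose set by a preliminary dose-response study, induced contraction; tissue washed back to baseline. Test agent equilibrated 10 min, then the same BaCl2 dose was added without washout. Percent inhibition was taken from contraction before versus after agent.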

SMILES	Relative potency [1]	IC50 ([4]; Rattus norvegicus, Ileum)	Kb [8]	IC50 [4]	pA2 [8]	other results
CCN(CC)CCOC(=O)C(C)(COC(C)=O)c1ccccc1.Cl (stereo unspecified)	0.8	–	–	–	–	IC50 [2]: 394 nM
CCN(CC)CCOC(=O)C(C)(CF)c1ccccc1.Cl (stereo unspecified)	1.04	301 nM	302 nM	–	–	ID50 [3]: 411 nM; Inhibition [5]: 24%; Inhibition [6]: 35.7%; Inhibition [7]: 15.7%
CCN(CC)CCOC(=O)C(C)(CCl)c1ccccc1.Cl (stereo unspecified)	0.57	554 nM	550 nM	–	–	ID50 [9]: 1170 nM
CCN(CC)CCOC(=O)C(C)(CI)c1ccccc1.Cl (stereo unspecified)	8.11	38.7 nM	38.9 nM	–	–	–
CCN(CC)CCOC(=O)C(C)(CBr)c1ccccc1.Cl (stereo unspecified)	2.47	127 nM	126 nM	–	–	–
CCN(CC)CCOC(=O)C(C)(COS(=O)(=O)c1ccc(C)cc1)c1ccccc1.Cl (racemic)	8.07	–	–	38.9 nM	7.41	Inhibition [10]: 33%
CCN(CC)CCOC(=O)C(C)(CO)c1ccccc1.Cl (racemic)	–	–	–	314 nM	6.5	ID50 [3]: 483 nM
CCN(CC)CCOC(=O)C(C)(CO)c1ccccc1.Cl (single isomer, unassigned; (+))	0.27	–	–	1140 nM	5.94	Log K [11]: 6.13
CCN(CC)CCOC(=O)C(C)(CO)c1ccccc1.Cl (single isomer, unassigned; (-))	19.26	–	–	16.3 nM	–	Log K [11]: 7.996; Kb [12]: 16.2 nM
CCN(CC)CCOC(=O)C(C)(COS(=O)(=O)c1ccc(C)cc1)c1ccccc1.Cl (stereo in doubt; 2a)	10.13	–	–	31 nM	7.51	–
CCN(CC)CCOC(=O)C(C)(COS(=O)(=O)c1ccc(C)cc1)c1ccccc1.Cl (stereo in doubt; 2b)	1.83	–	–	172 nM	6.77	–
CN1[C@@H]2CC[C@H]1C[C@@H](OC(=O)C(CO)c1ccccc1)C2 (stereo partly specified) [ATROPINE]	–	–	–	–	–	Inhibition [13]: 5.9%
